Test results published in ChEMBL document CHEMBL4049460, “Trisubstituted Imidazoles with a Rigidized Hinge Binding Motif Act As Single Digit nM Inhibitors of Clinically Relevant EGFR L858R/T790M and L858R/T790M/C797S Mutants: An Example of Target Hopping” (J Med Chem, 2017).

Tests used:
[1] = biological target: Mitogen-activated protein kinase 10 (Homo sapiens) (UniProt P53779); assay: Inhibition of recombinant full-length human JNK3 (M1 to R426 residues) expressed in Escherichia coli assessed as residual activity at 1 uM in presence of [33-gamma]-ATP after 60 mins by scintillation counting method relative to control
[2] = biological target: Serine/threonine-protein kinase 26 (Homo sapiens) (UniProt Q9P289); assay: (§1) Inhibition of recombinant full-length human MST4 (M1 to P416 residues) harboring thrombin cleavage site expressed in Baculovirus infected Sf9 cells assessed as residual activity at 1 uM in presence of [33-gamma]-ATP after 60 mins by scintillation counting method relative to control
[3] = biological target: Receptor tyrosine-protein kinase erbB-4 (Homo sapiens) (UniProt Q15303); assay: as §1, with “recombinant” for “recombinant full-length”, “N-terminally GST-His6 tagged ERBB4 (R676” for “MST4 (M1”, “V1307” for “P416”, “residues) C-terminal fragment” for “residues)”
[4] = biological target: T1, Epidermal growth factor receptor (Homo sapiens, UniProt P00533, L858R); assay: Inhibition of recombinant human GST-tagged EGFR L858R mutant cytoplasmic domain expressed in baculovirus expression system preincubated for 20 mins followed by addition of [33P]-ATP measured after 2 hrs by filter-binding method; conditions: read-out: IC50
[5] = biological target: T2, Epidermal growth factor receptor (Homo sapiens, UniProt P00533, L858R/T790M); assay: Binding affinity to human EGFR L858R/T790M double mutant (669 to 1011 residues) expressed in mammalian system preincubated for 1 hr followed by 30 fold dilution measured after 5 hrs
Method in brief: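 Competition binding against an immobilized active-site-directed ligand; Kd read out. Compound and kinase combined and equilibrated 1 h, then diluted 30-fold in reaction buffer and equilibrated a further 5 h (study arm B).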

Homo sapiens [6] = species on record: Homo sapiens; assay: Selectivity ratio of IC50 for p38alpha MAPK (unknown origin) to IC50 for recombinant human GST-tagged EGFR L858R/T790M double mutant cytoplasmic domain expressed in baculovirus expression system
EGFR (wild-type) = EGFR (wild-type) (Homo sapiens, UniProt P00533); assay: (§2) Inhibition of recombinant wild-type human N-terminally GST-His6 tagged EGFR (H672 to A1210 residues) C-terminal fragment harboring 3C cleavage site expressed in Baculovirus infected Sf9 cells assessed as residual activity at 1 uM in presence of [33-gamma]-ATP after 60 mins by scintillation counting method relative to control; conditions: read-out: Activity
[7] = biological target: Casein kinase I isoform delta (Homo sapiens) (UniProt P48730); assay: Inhibition of CK1 delta (unknown origin) assessed as residual activity at 1 uM in presence of [33-gamma]-ATP after 60 mins by scintillation counting method relative to control
[8] = biological target: Epidermal growth factor receptor (Homo sapiens, UniProt P00533, T790M/C797S/L858R); assay: Inhibition of recombinant human N-terminally GST-tagged EGFR L858R/T790M/C797S triple mutant expressed in baculovirus in Sf9 insect cells preincubated for 20 mins followed by addition of [33P]-ATP measured after 2 hrs by filter-binding method
[9] = biological target: T3, Epidermal growth factor receptor (Homo sapiens, UniProt P00533); assay: Ratio of Kd for wild-type human EGFR (669 to 1011 residues) after 1 hr to Kd for wild-type human EGFR (669 to 1011 residues) after 6 hrs; type: ADME
Method in brief: (§3)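 Kd from competition with an immobilized active-site-directed ligand […]. Ratio compares 1 h compound–kinase equilibration against an arm with 6 h overall equilibration.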

[10] = biological target: Tyrosine-protein kinase BTK (Homo sapiens) (UniProt Q06187); assay: as §1, with “N-terminally GST-HIS6 tagged BTK” for “MST4”, “S659” for “P416”, “3C-cleavage” for “thrombin cleavage”
[11] = biological target: T3, Epidermal growth factor receptor; assay: Binding affinity to wild-type human EGFR (669 to 1011 residues) expressed in bacterial system incubated for 1 hr; type: ADME
Method in brief: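 Competition binding of inhibitor against an immobilized active-site-directed ligand; Kd read out. Compound and kinase combined and equilibrated for 1 h without dilution (study arm C).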

[12] = biological target: Mitogen-activated protein kinase 14 (Homo sapiens, UniProt Q16539); assay: Inhibition of p38alpha MAPK (unknown origin) assessed as decrease in ATF2 phosphorylation at Thr69/71 at 1 uM after 1 hr by ELISA
[13] = biological target: T2, Epidermal growth factor receptor; assay: Inhibition of recombinant human GST-tagged EGFR L858R/T790M double mutant cytoplasmic domain expressed in baculovirus expression system preincubated for 20 mins followed by addition of [33P]-ATP measured after 2 hrs by filter-binding method
Homo sapiens [14] = species on record: Homo sapiens; assay: as §2, with “recombinant” for “recombinant wild-type”, “EGFR del 752-759 mutant” for “EGFR”
[15] = biological target: Misshapen-like kinase 1 (Homo sapiens) (UniProt Q8N4C8); assay: Inhibition of recombinant human N-terminally GST-HIS6 tagged MINK1 (M1 to E320 residues) harboring 3C-cleavage site expressed in Baculovirus infected Sf9 cells assessed as residual activity at 1 uM in presence of [33-gamma]-ATP after 60 mins by scintillation counting method relative to control
Homo sapiens [16] = species on record: Homo sapiens; assay: as §2, with “recombinant” for “recombinant wild-type”, “EGFR del 747-752/P753S mutant” for “EGFR”
[17] = biological target: T1, Epidermal growth factor receptor; assay: Binding affinity to human EGFR L858R mutant (669 to 1011 residues) expressed in bacterial system preincubated for 1 hr followed by 30 fold dilution measured after 5 hrs
Method in brief: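 Competition binding: compound's ability to displace an immobilized, active-site-directed ligand from the kinase, reported as Kd. Compound and kinase were equilibrated 1 h, diluted 30-fold in reaction buffer, then equilibrated a further 5 h before read-out.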

[18] = system: Epidermal growth factor receptor (Homo sapiens), P00533 [G719C]; assay: as §2, with “recombinant” for “recombinant wild-type”, “EGFR G719C mutant” for “EGFR”
[19] = biological target: T3, Epidermal growth factor receptor; assay: Inhibition of recombinant human GST-tagged wild type EGFR ( 668 to 1210 residues) cytoplasmic domain expressed in baculovirus expression system preincubated for 20 mins followed by addition of [33P]-ATP measured after 2 hrs by filter-binding method; conditions: read-out: IC50
[20] = system: Epidermal growth factor receptor (Homo sapiens), P00533 [L858R,T790M]; assay: Ratio of Kd for human EGFR L858R/T790M double mutant (669 to 1011 residues) after 1 hr to Kd for EGFR L858R/T790M double mutant (669 to 1011 residues) after 6 hrs; method in brief: as §3
[21] = system: Epidermal growth factor receptor (Homo sapiens), P00533 [T790M]; assay: as §2, with “recombinant” for “recombinant wild-type”, “EGFR T790M mutant” for “EGFR”
[22] = biological target: Cytoplasmic tyrosine-protein kinase BMX (Homo sapiens) (UniProt P51813); assay: Inhibition of BMX (unknown origin) assessed as residual activity at 1 uM in presence of [33-gamma]-ATP after 60 mins by scintillation counting method relative to control
Cytoplasmic tyrosine-protein kinase BMX (Homo sapiens), sequence (P51813 whole entry): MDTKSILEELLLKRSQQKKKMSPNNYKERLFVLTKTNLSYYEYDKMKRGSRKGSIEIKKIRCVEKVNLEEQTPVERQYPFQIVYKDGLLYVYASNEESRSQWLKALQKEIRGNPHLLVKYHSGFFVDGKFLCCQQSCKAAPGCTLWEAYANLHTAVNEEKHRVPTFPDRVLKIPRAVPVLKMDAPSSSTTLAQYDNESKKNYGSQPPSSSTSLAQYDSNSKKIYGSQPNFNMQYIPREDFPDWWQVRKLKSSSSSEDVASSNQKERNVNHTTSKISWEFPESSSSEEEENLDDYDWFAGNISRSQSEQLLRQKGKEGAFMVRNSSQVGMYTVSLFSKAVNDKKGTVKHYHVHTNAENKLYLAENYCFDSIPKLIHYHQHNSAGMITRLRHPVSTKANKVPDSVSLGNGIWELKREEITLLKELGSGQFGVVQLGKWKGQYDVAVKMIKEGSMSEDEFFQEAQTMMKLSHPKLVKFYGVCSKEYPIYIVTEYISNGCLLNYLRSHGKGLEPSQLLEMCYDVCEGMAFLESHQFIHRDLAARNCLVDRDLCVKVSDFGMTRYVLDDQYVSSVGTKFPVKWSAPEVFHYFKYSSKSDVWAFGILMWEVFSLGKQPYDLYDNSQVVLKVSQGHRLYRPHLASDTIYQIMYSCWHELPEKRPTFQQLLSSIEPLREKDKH

Tyrosine-protein kinase BTK (Homo sapiens), sequence (Q06187 whole entry, the tested form may be a part): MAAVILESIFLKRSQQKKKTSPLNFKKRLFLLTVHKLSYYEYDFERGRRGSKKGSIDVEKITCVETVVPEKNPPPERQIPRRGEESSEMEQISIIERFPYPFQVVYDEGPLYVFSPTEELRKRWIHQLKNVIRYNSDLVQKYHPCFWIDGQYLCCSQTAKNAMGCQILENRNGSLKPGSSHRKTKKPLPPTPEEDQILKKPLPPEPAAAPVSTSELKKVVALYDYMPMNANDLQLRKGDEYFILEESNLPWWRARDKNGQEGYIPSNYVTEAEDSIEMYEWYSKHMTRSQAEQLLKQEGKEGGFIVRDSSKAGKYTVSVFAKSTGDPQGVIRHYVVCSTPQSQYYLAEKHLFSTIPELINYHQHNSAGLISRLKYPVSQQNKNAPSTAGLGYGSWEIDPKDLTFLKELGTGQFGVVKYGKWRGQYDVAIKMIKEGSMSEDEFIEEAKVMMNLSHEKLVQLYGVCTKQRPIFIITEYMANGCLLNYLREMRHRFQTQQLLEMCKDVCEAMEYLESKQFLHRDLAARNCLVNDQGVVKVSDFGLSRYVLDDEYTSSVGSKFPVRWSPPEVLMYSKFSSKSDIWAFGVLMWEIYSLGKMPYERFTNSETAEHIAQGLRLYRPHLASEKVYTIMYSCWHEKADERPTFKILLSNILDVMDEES
Serine/threonine-protein kinase 26 (Homo sapiens), sequence (Q9P289 2-416 limits assumed): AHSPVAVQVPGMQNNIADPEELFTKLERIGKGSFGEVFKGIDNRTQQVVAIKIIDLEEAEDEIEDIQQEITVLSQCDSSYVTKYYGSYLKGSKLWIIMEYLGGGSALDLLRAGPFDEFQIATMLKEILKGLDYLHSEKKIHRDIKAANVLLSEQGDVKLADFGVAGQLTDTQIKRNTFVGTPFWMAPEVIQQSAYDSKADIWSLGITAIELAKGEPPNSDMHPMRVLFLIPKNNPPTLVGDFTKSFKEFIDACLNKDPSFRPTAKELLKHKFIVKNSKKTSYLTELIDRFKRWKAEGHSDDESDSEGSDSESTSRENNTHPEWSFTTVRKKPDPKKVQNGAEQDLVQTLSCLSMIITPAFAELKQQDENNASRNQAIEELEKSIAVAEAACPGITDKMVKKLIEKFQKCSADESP
Mitogen-activated protein kinase 14, sequence (Q16539 whole entry, the tested form may be a part): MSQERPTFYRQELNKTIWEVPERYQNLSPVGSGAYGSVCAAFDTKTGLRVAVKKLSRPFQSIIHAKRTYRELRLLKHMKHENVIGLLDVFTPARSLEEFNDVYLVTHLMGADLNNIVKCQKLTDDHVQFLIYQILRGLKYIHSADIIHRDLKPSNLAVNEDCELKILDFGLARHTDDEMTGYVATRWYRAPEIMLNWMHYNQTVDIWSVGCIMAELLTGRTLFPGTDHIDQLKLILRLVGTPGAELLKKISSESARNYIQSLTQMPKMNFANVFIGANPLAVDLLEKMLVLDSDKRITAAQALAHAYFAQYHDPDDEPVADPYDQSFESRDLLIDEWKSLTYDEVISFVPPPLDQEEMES
Receptor tyrosine-protein kinase erbB-4 (Homo sapiens), sequence (Q15303 whole entry, the tested form may be a part): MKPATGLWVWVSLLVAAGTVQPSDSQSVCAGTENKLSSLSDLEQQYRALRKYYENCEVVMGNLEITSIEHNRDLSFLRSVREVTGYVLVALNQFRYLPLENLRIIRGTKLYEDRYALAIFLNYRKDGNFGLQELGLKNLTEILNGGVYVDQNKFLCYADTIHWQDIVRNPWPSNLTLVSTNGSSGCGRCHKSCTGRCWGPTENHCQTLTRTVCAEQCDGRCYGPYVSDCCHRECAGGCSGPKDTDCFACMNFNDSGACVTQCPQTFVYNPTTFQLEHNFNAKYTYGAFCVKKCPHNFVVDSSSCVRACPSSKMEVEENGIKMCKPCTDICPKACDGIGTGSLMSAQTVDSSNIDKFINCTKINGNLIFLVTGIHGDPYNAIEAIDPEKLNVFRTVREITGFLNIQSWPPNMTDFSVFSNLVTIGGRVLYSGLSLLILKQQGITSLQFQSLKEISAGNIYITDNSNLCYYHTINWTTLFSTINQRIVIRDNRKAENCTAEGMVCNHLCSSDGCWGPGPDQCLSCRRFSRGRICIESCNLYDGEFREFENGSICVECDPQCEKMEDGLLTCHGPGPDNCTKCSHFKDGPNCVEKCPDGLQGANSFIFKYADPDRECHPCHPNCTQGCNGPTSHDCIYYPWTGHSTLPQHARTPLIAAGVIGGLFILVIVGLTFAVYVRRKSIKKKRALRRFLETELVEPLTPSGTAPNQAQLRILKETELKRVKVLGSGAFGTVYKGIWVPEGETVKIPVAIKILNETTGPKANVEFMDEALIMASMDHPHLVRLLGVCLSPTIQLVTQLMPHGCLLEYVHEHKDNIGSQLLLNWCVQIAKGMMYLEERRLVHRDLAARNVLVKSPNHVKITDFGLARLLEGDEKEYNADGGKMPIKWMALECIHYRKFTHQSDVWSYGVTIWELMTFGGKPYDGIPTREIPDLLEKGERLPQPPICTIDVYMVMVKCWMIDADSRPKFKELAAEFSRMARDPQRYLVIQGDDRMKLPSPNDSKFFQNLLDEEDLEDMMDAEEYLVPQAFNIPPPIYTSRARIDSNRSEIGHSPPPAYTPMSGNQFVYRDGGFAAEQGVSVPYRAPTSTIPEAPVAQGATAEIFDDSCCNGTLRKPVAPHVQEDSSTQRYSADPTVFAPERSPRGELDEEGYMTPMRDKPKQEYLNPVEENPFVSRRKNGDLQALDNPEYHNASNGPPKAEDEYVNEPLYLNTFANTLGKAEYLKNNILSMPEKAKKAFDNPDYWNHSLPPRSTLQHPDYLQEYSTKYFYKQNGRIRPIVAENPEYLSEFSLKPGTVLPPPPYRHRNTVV
Mitogen-activated protein kinase 10 (Homo sapiens), sequence (P53779 whole entry, the tested form may be a part): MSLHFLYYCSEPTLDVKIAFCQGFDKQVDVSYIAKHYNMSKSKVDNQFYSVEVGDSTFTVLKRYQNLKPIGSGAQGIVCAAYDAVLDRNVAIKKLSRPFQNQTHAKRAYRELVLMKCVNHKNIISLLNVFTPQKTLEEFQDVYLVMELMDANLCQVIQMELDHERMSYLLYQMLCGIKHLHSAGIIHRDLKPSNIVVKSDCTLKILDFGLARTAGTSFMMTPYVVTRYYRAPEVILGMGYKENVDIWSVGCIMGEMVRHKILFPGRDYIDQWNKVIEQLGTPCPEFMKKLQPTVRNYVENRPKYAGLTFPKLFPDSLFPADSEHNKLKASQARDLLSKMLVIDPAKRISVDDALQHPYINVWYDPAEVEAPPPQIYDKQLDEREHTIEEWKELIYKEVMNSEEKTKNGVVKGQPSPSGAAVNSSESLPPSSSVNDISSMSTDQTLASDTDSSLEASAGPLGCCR
Casein kinase I isoform delta (Homo sapiens), sequence (P48730 whole entry, looked up, canonical isoform): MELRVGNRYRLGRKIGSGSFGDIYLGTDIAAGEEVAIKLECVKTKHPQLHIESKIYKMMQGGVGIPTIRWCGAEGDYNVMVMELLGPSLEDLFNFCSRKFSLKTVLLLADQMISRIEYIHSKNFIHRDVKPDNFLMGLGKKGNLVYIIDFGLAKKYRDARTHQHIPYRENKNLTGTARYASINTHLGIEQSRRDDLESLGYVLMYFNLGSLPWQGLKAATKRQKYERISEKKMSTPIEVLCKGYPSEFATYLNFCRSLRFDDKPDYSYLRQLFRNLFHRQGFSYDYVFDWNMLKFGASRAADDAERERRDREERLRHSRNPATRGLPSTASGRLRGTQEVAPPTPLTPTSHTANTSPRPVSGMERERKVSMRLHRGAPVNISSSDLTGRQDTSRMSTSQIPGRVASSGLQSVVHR

For `C=CC(=O)Nc1cccc(-c2c[nH]c3nccc(-c4[nH]c(CCCO)nc4-c4ccc(F)cc4)c23)c1`, the Activity [1] was 34%, the Activity [2] was 47% and the Activity [3] was 4%. The IC50 [4] was under 0.3 nM, the Kd [5] was 14 nM and the Ratio IC50 (Homo sapiens [6]) was 140. For the same compound, the activity at 1 h, 1 µM (EGFR (wild-type)) was 5%, the Activity [7] was 47% and the IC50 [8] was “Not Active”. For the same compound, the Ratio [9] was 3 to 5, the Activity [10] was 17% and the Kd [11] was 2 nM. It also gave an IC50 [12] of 214 nM, an IC50 [13] of 1.52 nM and an Activity (Homo sapiens [14]) of 6%. It also gave an Activity [15] of 5%, an Activity (Homo sapiens [16]) of 4% and a Kd [17] of 1.8 nM. It also gave an Activity [18] of 37%, an IC50 [19] of under 0.3 nM and a Ratio [20] of 3 to 5. It also gave an Activity [21] of 12% and an Activity [22] of 17%.
